In the assay the target is T1, 4-hydroxy-3-methylbut-2-enyl diphosphate reductase (Aquifex aeolicus (strain VF5), UniProt O67625).
T1 sequence (O67625 whole entry): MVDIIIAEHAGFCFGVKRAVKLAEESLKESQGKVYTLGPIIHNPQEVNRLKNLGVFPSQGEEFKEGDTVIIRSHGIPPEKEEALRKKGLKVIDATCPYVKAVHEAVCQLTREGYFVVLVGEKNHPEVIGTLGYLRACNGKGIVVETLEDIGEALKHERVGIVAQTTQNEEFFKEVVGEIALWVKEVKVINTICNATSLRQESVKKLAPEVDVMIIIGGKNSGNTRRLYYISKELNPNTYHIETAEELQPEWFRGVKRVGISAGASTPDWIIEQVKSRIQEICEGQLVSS
Put plainly: Inhibition of Aquifex aeolicus IspH expressed in Escherichia coli BL21 (DE3) using HMBPP substrate. It is filed as single protein. A digest of the protocol: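 A. aeolicus IspH expressed in BL-21(DE3), Ni-NTA purified, Fe4S4 cluster reconstituted anaerobically (DTT, sulfur, FeCl3; A410/A280 ≥0.38). Anaerobic assay, room temp, pH 8.0 Tris/NaCl/glycerol buffer, 0.4 mM dithionite, 2 mM methyl viologen, 72 nM IspH. Inhibitor preincubated 10 min, then 34 μM HMBPP added. Initial rates at 732 nm, dose-response fit for IC50; Ki via Cheng-Prusoff (KM 7 μM).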

Structures are written as SMILES.

For orientation: IC50 means the concentration needed to halve the response being measured. Read a low IC50 as greater potency. What is called Ki is the equilibrium dissociation constant of an inhibitor or competing ligand from its target. A lower Ki goes with a stronger hold on the target.

Molecule `Cc1ccc[n+](CC(O)(P(=O)([O-])O)P(=O)(O)O)c1` (configuration not stated) had an IC50 of 540 µM.

Turning to `CC(Cc1cccnc1)(P(=O)(O)O)P(=O)(O)O`, the IC50 is more than 1000 µM.

In the case of `O=P(O)(O)OP(=O)(O)OCc1cccnc1`, the IC50 worked out at 38 µM.

Molecule `O=P(O)(O)OP(=O)(O)OCc1ccc(Cl)nc1` yielded an IC50 of 3700 µM.

`O=P(O)(O)C(CNc1ccccn1)P(=O)(O)O`: the IC50 is more than 1000 µM.

As for `O=P(O)(O)C(O)(Cc1ccccn1)P(=O)(O)O`, the IC50 was found to be 485 µM.

The molecule `Cc1ccnc(NC(P(=O)(O)O)P(=O)(O)O)c1` displayed a half-inhibitory concentration (IC50) of 67 µM.

`O=P(O)(O)C(Cc1cccnc1)P(=O)(O)O` registered an IC50 of more than 1000 µM.

As for `C[n+]1cccc(CC(O)(P(=O)(O)O)P(=O)(O)O)c1`, the IC50 is more than 1000 µM.

Molecule `N#CCCOP(=O)(O)OP(=O)(O)O` [2-CYANOETHYL DIPHOSPHATE] had an IC50 of 53 µM.

`O=P(O)(O)OP(=O)(O)OCC#CCO` [4-HYDROXYBUT-2-YNYL DIPHOSPHATE] registered an IC50 of 26 µM.

The molecule `O=P(O)(O)OP(=O)(O)OCc1ccccn1` [(PYRIDIN-2-YL)-METHYL-DIPHOSPHATE] returned a half-maximal inhibitory concentration (IC50) of 1200 µM.

As for `O=P(O)(O)OP(=O)(O)OCc1ccncc1` [(PYRIDIN-4-YL)-METHYL-DIPHOSPHATE], the concentration for half-maximal inhibition (IC50) was 149 µM.

With `C#CCCOP(=O)(O)OP(=O)(O)O` [BUT-3-YNYL DIPHOSPHATE], the IC50 was 0.45 µM and the Ki came to 0.06 µM.

In turn, `N#CCOP(=O)(O)OP(=O)(O)O` [CYANOMETHYL DIPHOSPHATE] returned a half-maximal inhibitory concentration (IC50) of 245 µM.

The molecule `C#CCCCOP(=O)(O)OP(=O)(O)O` [PENT-4-YNYL DIPHOSPHATE] registered an IC50 of 6.5 µM.

In turn, `C#CCOP(=O)(O)OP(=O)(O)O` [PROP-2-YNYL DIPHOSPHATE] gave an IC50 of 6.7 µM.

`O=P(O)(O)OP(=O)(O)OCCc1cccnc1` [PYRIDIN-3-YL-ETHYL-DIPHOSPHATE] registered an IC50 of 9.1 µM and an inhibition constant Ki of 1.2 µM.

In turn, `O=P(O)(O)OP(=O)(O)OCCCc1cccnc1` [PYRIDIN-3-YL-PROPYL-DIPHOSPHATE] showed a concentration for half-maximal inhibition (IC50) of 463 µM.

The molecule `O=P(O)(O)C(O)(Cc1cccnc1)P(=O)(O)O` [RISEDRONIC ACID] came in with an IC50 of more than 1000 µM.

The values are drawn from ChEMBL document CHEMBL3044605, “Inhibition of the Fe(4)S(4)-cluster-containing protein IspH (LytB): electron paramagnetic resonance, metallacycles, and mechanisms” (J Am Chem Soc, 2010).
